SMILES strings stand for the structures. Calls of active or inactive are those of the source. The calls are words filed in the database; no cut-off is given here. Some results are limits rather than exact numbers.

One assay concerns HCT-8. The assay is described as follows: In vitro for cytotoxicity against human colon tumor cells (HCT-8) in culture. Format: functional, cell-based.
Assay [1] deals with Lewis lung carcinoma cell line. The assay is described as follows: Evaluated in vivo for antitumor activity against Lewis lung carcinoma; g denotes ILS of 50% could not be reached at any dose level. The class given is functional, organism-based. The note with it: Mus musculus. In a few lines:
(§1)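 Mice inoculated intravenously with 10^6 Lewis lung carcinoma cells, then drug intraperitoneally in 0.1 mL 30% v/v ethanol-water on days 5, 9 and 13. D50 (mg/kg per day for 50% ILS) taken from dose-response graph. ILS at optimal dose versus untreated tumor-bearing controls. Survivors counted at 40 days.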

For assay [2], the system named is P388. The assay is described as follows: In vivo for antitumor activity against P388 leukemia. Format: functional, Mus musculus. The gist of the method: (§2)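 Mice given 10^6 P388 leukemia cells intraperitoneally, then drug intraperitoneally in 0.1 mL 30% v/v ethanol-water on days 1, 5 and 9. D50 (mg/kg per day giving 50% ILS) read from dose-response graph. ILS at optimal dose versus untreated controls. Long-term survival counted at 30 days.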

Another assay deals with L1210. The assay is described as follows: In vitro for cytotoxicity against murine leukemia cells (L1210). Format: functional, cell-based. The conditions noted are these: Mus musculus.
The subject of assay [3] is Lewis lung carcinoma cell line. Put plainly: Evaluated in vivo for antitumor activity against Lewis lung carcinoma; i denotes Inactive. The conditions noted are these: Mus musculus. Format: functional, organism-based. In a few lines:
as §1

Assay [4] has as its system P388. The assay is described as follows: Evaluated in vivo for antitumor activity against P388 leukemia; g denotes ILS of 50% could not be reached at any dose level. The class given is functional, organism-based. The conditions noted are these: Mus musculus. In a few lines: as §2
In assay [5] the test system is Lewis lung carcinoma cell line. The assay is described as follows: In vivo for antitumor activity against Lewis lung carcinoma. Format: functional, Mus musculus. In a few lines:
as §1

A further assay has as its system poly[d(A-T)]. Put plainly: Binding constant relative to amsacrine (Δlog K) for DNA binding by ethidium bromide displacement. The conditions noted are these: Bos taurus.
For assay [6], the system named is P388. Put plainly: In vivo for antitumor activity against P388 leukemia. Format: functional, Mus musculus. The gist of the method: as §2
The test system of assay [7] is P388. The assay is described as follows: Compound was evaluated in vivo for antitumor activity against P388 leukemia; i denotes Inactive. The note with it: Mus musculus. The class given is functional, organism-based. The gist of the method: as §2

With `CNc1cc(NS(C)(=O)=O)ccc1Nc1c2ccccc2nc2ccc(OC)cc12`, the IC50 (in general, the midpoint of a concentration-inhibition curve) was determined as 1.9 µM in the assay with HCT-8 and 1.2 µM in the assay on L1210. Also, the D50 entry (in [1]; in the assay with P388 [4]) was “ILS of 50% could not be reached” throughout. For the same molecule, the OD in the assay with P388 [2] is 100 mg/kg; in assay [5], 150 mg/kg. Moreover, in assay [3], the ILSmax result was “inactive”. Further, in the assay on poly[d(A-T)], the Δlog K worked out at 5.8. This molecule registered an ILSmax with P388 [6] of 25%.

For the molecule `CNc1cc(NS(C)(=O)=O)ccc1Nc1c2ccccc2nc2ccc(Cl)cc12`, the IC50 in the assay with HCT-8 was 2.5 µM; in the assay with L1210 it was more than 1.6 µM. For the same molecule, the D50 result (in assay [1]; in the assay with P388 [4]) was “ILS of 50% could not be reached” in each case. Moreover, the OD with P388 [2] is 100 mg/kg; in assay [5] it was 150 mg/kg. For the same molecule, the ILSmax result (in the assay with P388 [7]; in [3]) was “inactive” throughout.

Take `CNc1cc(NS(C)(=O)=O)ccc1Nc1c2ccccc2nc2c(Br)cccc12`: the figures for the IC50 with HCT-8 and with L1210 were 1.8 µM and 0.19 µM, respectively. In addition, the D50 entry (in [1]; in the assay on P388 [4]) was “ILS of 50% could not be reached” in each case. For the same molecule, the OD (in the assay with P388 [2]; in assay [5]) was 100 mg/kg each time. Besides, the ILSmax result in assay [3] was “inactive”. Moreover, the Δlog K in the assay on poly[d(A-T)] is 6.37. In the assay with P388 [6], this molecule registered an ILSmax of 35%.

For the molecule `CNC(=O)c1ccc(Cl)c2c(Nc3ccc(NS(C)(=O)=O)cc3NC)c3ccccc3nc12`, the IC50 is 4.8 µM with HCT-8 and more than 1.6 µM in the assay on L1210. The same molecule yielded an OD in the assay with P388 [2] of 150 mg/kg. In addition, the D50 result in the assay with P388 [4] was “ILS of 50% could not be reached”. In addition, in the assay with poly[d(A-T)], the Δlog K is 6.75. This molecule displayed an ILSmax in the assay on P388 [6] of 38%.

For `CNc1cc(NS(C)(=O)=O)ccc1Nc1c2ccccc2nc2c(C)ccc(C)c12`, the half-inhibitory concentration (IC50) with HCT-8 is 2.1 µM; with L1210 it was 1.7 µM. Moreover, in the assay on P388 [2], the OD turned out to be 65 mg/kg. For the same molecule, in the assay on P388 [7], the ILSmax entry is “inactive”. Besides, in the assay on P388 [4], the D50 entry is given as “ILS of 50% could not be reached”. The molecule also had a Δlog K in the assay with poly[d(A-T)] of 6.18.

Values taken from ChEMBL document CHEMBL1123442 (J Med Chem, 1986).
